From ChEMBL document CHEMBL1127737, “Characterization of two taxol photoaffinity analogues bearing azide and benzophenone-related photoreactive substituents in the A-ring side chain” (1994)

Tests used:
[1] = system: J774; assay: Concentration that inhibits the cell division by 50% after 72 h; type: functional; settings: Mus musculus, J774, 72 h; read-out: ED50 (the source's name)
In short: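 J774.2 murine macrophage-like cells (3×10^5 per 60-mm plate) incubated with a range of compound concentrations; viable cell number counted by Coulter counter after 72 h. ED50 taken as the concentration inhibiting cell division by 50%. Compounds dissolved in DMSO, final DMSO at most 0.2%.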

[2] = Relative initial slope of the compound; type: functional
In short: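 Calf brain microtubule protein, purified by two cycles of temperature-dependent assembly-disassembly. Assembly ran in 0.1 M MES, 1 mM EGTA, MgCl2 and 3 M glycerol, pH 6.6, at 35 °C and was followed by turbidity at 350 nm. Assembly extent and initial slope were expressed relative to taxol. DMSO vehicle was at most 1% final.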

[3] = system: Tubulin (Bos taurus); assay: Effect of compound on assembly property of microtubule protein. 1.5 mg/mL MTP + 15 uM compound

EC50 [1] [nM]	Compound	Relative initial slope [2]	Assembly [3] [%]
280	CC(=O)O[C@H]1C(=O)[C@@]2(C)[C@H]([C@H](OC(=O)c3ccccc3)[C@]3(O)C[C@H](OC(=O)[C@H](O)[C@@H](NC(=O)c4ccc(N=[N+]=[N-])cc4)c4ccccc4)C(C)=C1C3(C)C)[C@]1(OC(C)=O)CO[C@@H]1C[C@@H]2O	84	
1500	CC(=O)O[C@H]1C(=O)[C@@]2(C)[C@H]([C@H](OC(=O)c3ccccc3)[C@]3(O)C[C@H](OC(=O)[C@H](O)C(NC(=O)c4ccc(C(=O)c5ccccc5)cc4)c4ccccc4)C(C)=C1C3(C)C)[C@]1(OC(C)=O)CO[C@@H]1C[C@@H]2O (stereo not given in full)	15	39
	Nc1nc2c(ncn2[C@@H]2O[C@H](COP(=O)(O)OP(=O)(O)OP(=O)(O)O)[C@@H](O)[C@H]2O)c(=O)[nH]1 [GUANOSINE TRIPHOSPHATE]	65	70
90	CC(=O)O[C@H]1C(=O)[C@@]2(C)[C@H]([C@H](OC(=O)c3ccccc3)[C@]3(O)C[C@H](OC(=O)[C@H](O)[C@@H](NC(=O)c4ccccc4)c4ccccc4)C(C)=C1C3(C)C)[C@]1(OC(C)=O)CO[C@@H]1C[C@@H]2O [PACLITAXEL]	100	100
